Data taken from the RNAGym collection of RNA variant scans (doi:10.1038/nmeth.2970).

B1: GFP aptamer (parent)
chain: GCUUCUGGACUGCGAUGGGAGCACGAAACGUCGUGGCGCAAUUGGGUGGGGAAAGUCCUUAAAAGAGGGCCACCACAGAAGC
B2: NELF-E aptamer (parent)
chain: CCCAACGACUGCCGAGCGAGAUUACGCUUGAGCGCCCCACUGAGGAUGCCCACGGGCGAUUGGGGCACGG

Variants of: B1
Experiment: HiTS-RAP
Conditions: with EGFP
In short: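 Aptamer DNA templates carrying a T7 promoter and ter site were sequenced on an Illumina GAIIx flowcell, then transcribed in situ by T7 RNA polymerase and halted by GST-Tus (30 minutes, 37°C). Clusters were imaged after 30-minute room-temperature equilibration with EGFP-mOrange at 0.04 nM to 625 nM in fivefold steps. Intensities were decay-corrected, normalised to sequencing intensity and averaged per sequence. Kd came from weighted Hill fits per lane, geometrically averaged over three lanes, with non-rising sequences set to 125 nM.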

First: C13G
Second: C13A
The Kd of the first is 2.3-fold lower: 6.37 nM for the first, 14.6 nM for the second.

Compared with A23G C74U, A26G A77G is 1.7-fold higher in Kd: 2.27 nM for the first, 3.88 nM for the second.

Going from A15U to A15C, the Kd rises from 10.3 nM to 66.2 nM (6.4-fold).

A15G and U16C A28G are within 1.5-fold of each other in Kd: 4.76 nM for the first, 4.74 nM for the second.

Going from G33U to G33C, the Kd rises from 35.1 nM to ≥ 125 nM. The first binds more tightly here.

G33A and U4C are within 1.5-fold of each other in Kd: 11.6 nM for the first, 7.99 nM for the second.

U4A and U4G are within 1.5-fold of each other in Kd: 4.17 nM for the first, 4.6 nM for the second.

Compared with A27G U34C, U31C U42C is 2.1-fold higher in Kd: 9.07 nM for the first, 19.5 nM for the second. The first binds more tightly here.

G30A G33A and U34C are within 1.5-fold of each other in Kd: 27.8 nM for the first, 24.2 nM for the second.

Compared with U34A, U34G is 5.1-fold lower in Kd: 30.6 nM for the first, 6.01 nM for the second. The second binds more tightly here.

Going from U34C A77G to G25A A26G, the Kd falls from 18 nM to 6.06 nM (3-fold).

First: C10U A27G
Second: C37U C73U
The Kd of the first is 7.7-fold lower: 3.1 nM for the first, 24 nM for the second. The first binds more tightly here.

First: C32U U43C
Second: A28G U31C
The Kd of the first is 2.5-fold lower: 2.27 nM for the first, 5.74 nM for the second. The first binds more tightly here.

Compared with C13U A27G, A26G U31C is 2-fold lower in Kd: 7.37 nM for the first, 3.77 nM for the second. The second binds more tightly here.

Going from C10U G14A to A28G A41G, the Kd falls from 6.22 nM to 2.01 nM (3.1-fold).

A20G C58U and A20G G25A are within 1.5-fold of each other in Kd: 11.5 nM for the first, 10.8 nM for the second.

G30A and G30C are within 1.5-fold of each other in Kd: 4.37 nM for the first, 4.2 nM for the second.

G30U and A40G A77G are within 1.5-fold of each other in Kd: 3.95 nM for the first, 4.67 nM for the second.

First: C10G A20G
Second: A20G G44A
The Kd of the first is 3-fold lower: 4.36 nM for the first, 13 nM for the second.

First: C10U C32U
Second: G38C
The Kd of the first is 13-fold lower: 6.54 nM for the first, 83.5 nM for the second.

Compared with G38U, G38A is 1.9-fold higher in Kd: 14.5 nM for the first, 28 nM for the second. The first binds more tightly here.

Going from C24U G68A to A20G A26G, the Kd falls from 54.1 nM to 7.96 nM (6.8-fold). The second binds more tightly here.

A27G C71U and G25A C32U are within 1.5-fold of each other in Kd: 17.8 nM for the first, 13.6 nM for the second.

Going from G14C to G14A, the Kd falls from 25.1 nM to 7.34 nM (3.4-fold). The second binds more tightly here.

G14U and U31C A79G are within 1.5-fold of each other in Kd: 4.92 nM for the first, 3.52 nM for the second.

U6C and U6A are within 1.5-fold of each other in Kd: 8.4 nM for the first, 8.81 nM for the second.

First: U6G
Second: G25A G33A
The Kd of the first is 1.6-fold lower: 7.45 nM for the first, 11.9 nM for the second.

First: A20G G30A
Second: C13U A26G
The Kd of the first is 13-fold higher: 30.3 nM for the first, 2.37 nM for the second.

A20U and A20C cannot be ordered by Kd: ≥ 125 nM for the first, ≥ 125 nM for the second.

First: A20G
Second: A27G U31C
The Kd of the first is 1.8-fold higher: 8.28 nM for the first, 4.55 nM for the second. The second binds more tightly here.

Compared with A27G U43C, G14A C32U is 3.5-fold higher in Kd: 4.45 nM for the first, 15.4 nM for the second. The first binds more tightly here.

First: A28G G68A
Second: A28G G44A
The Kd of the first is 6.6-fold higher: 32.8 nM for the first, 4.96 nM for the second.

First: A26G C32U
Second: A20G U31C
The Kd of the first is 7-fold lower: 5.01 nM for the first, 35.3 nM for the second.

First: C29U U34C
Second: A28G A77G
The Kd of the first is 7.9-fold higher: 20.1 nM for the first, 2.55 nM for the second.

Compared with G14A A26G, C13U A40G is 2.6-fold lower in Kd: 7.76 nM for the first, 3 nM for the second.

G17C and G17A cannot be ordered by Kd: ≥ 125 nM for the first, ≥ 125 nM for the second.

Compared with G17U, A23G U34C is 4.7-fold lower in Kd: 5.8 nM for the first, 1.23 nM for the second. The second binds more tightly here.

A28G U42C and C22U A27G are within 1.5-fold of each other in Kd: 6.79 nM for the first, 9.49 nM for the second.

First: A27G G46A
Second: U34C A41G
The Kd of the first is 4.6-fold higher: 12.7 nM for the first, 2.74 nM for the second.

Compared with A26G C70U, C32U C70U is 12-fold higher in Kd: 0.997 nM for the first, 11.5 nM for the second. The first binds more tightly here.

Going from U11C A40G to G8A G14A, the Kd rises from 4.63 nM to 20.2 nM (4.4-fold).

Compared with G30A C74U, G19C is higher in Kd: 5.86 nM for the first, ≥ 125 nM for the second.

Going from G19U to G19A, the Kd falls from ≥ 125 nM to 48.3 nM.

First: C13U C74U
Second: C24U C37U
The Kd of the first is 2.5-fold higher: 17.4 nM for the first, 6.91 nM for the second. The second binds more tightly here.

A27G C70U and G7U are within 1.5-fold of each other in Kd: 17 nM for the first, 23.4 nM for the second.

First: G7A
Second: G7C
The Kd of the first is 2-fold lower: 43.8 nM for the first, 88.1 nM for the second. The first binds more tightly here.

First: A28G U60C
Second: A27G C58U
The Kd of the first is 25-fold higher: 13.9 nM for the first, 0.55 nM for the second. The second binds more tightly here.

Going from U31C U43C to A28G A79G, the Kd rises from 1.5 nM to 3.44 nM (2.3-fold).

Compared with A23G A27G, U31C A75G is 2.4-fold higher in Kd: 5.79 nM for the first, 14 nM for the second. The first binds more tightly here.

C29U U31C showed a Kd of 2.86 nM.

Variants of: B2
Experiment: HiTS-RAP
Conditions: with NELF-E (Drosophila)
In short: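 Kd came from weighted Hill fits to the first binding curve, with intensities normalised to sequencing intensity and averaged per sequence, keeping only fits whose variance was below 1,000,000. That curve was imaged on an Illumina GAIIx flowcell, where sequenced aptamer DNA templates with a T7 promoter and ter site had been transcribed in situ by T7 RNA polymerase and halted by GST-Tus (30 minutes, 37°C). Before each image, clusters equilibrated for 30 minutes at room temperature with NELF-E-mOrange at 0.064 to 1000 nM in HEPES binding buffer.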

Compared with A59C, A59G is 2.3-fold lower in Kd: 110 nM for the first, 47.9 nM for the second. The second binds more tightly here.

Going from A59U to G54C, the Kd falls from 72.2 nM to 10.6 nM (6.8-fold). The second binds more tightly here.

Compared with G54U, A59G G64A is 7-fold higher in Kd: 6.39 nM for the first, 44.7 nM for the second. The first binds more tightly here.

Going from U60G to U60C, the Kd rises from 5.2 nM to 9.28 nM (1.8-fold). The first binds more tightly here.

Compared with U60A, G64C G65U is 1.9-fold lower in Kd: 9.5 nM for the first, 5.12 nM for the second.

G55A A67U and G65U A67U are within 1.5-fold of each other in Kd: 11.2 nM for the first, 8.45 nM for the second.

G63A and G63U are within 1.5-fold of each other in Kd: 12.8 nM for the first, 10.3 nM for the second.

Compared with G63C, G64A G65U is 6.6-fold lower in Kd: 33.8 nM for the first, 5.13 nM for the second.

G62U G64U and C57U A67G are within 1.5-fold of each other in Kd: 5.62 nM for the first, 4.59 nM for the second.

C66U and C66A are the same in Kd: 4.61 nM for the first, 4.61 nM for the second.

C66G and G63U G65U are within 1.5-fold of each other in Kd: 4.38 nM for the first, 5.32 nM for the second.

G69U and G69A are within 1.5-fold of each other in Kd: 5.33 nM for the first, 4.82 nM for the second.

G69C and G54U G56U are within 1.5-fold of each other in Kd: 5.52 nM for the first, 5.48 nM for the second.

G64A and G64U are within 1.5-fold of each other in Kd: 7.74 nM for the first, 7.29 nM for the second.

G64C and G55A G65U are within 1.5-fold of each other in Kd: 7.73 nM for the first, 6.71 nM for the second.

First: U61C
Second: U61A
The Kd of the first is 2.2-fold higher: 63.7 nM for the first, 28.4 nM for the second. The second binds more tightly here.

Compared with U61G, C57A is 1.8-fold higher in Kd: 7.54 nM for the first, 13.9 nM for the second. The first binds more tightly here.

C57U and C57G are within 1.5-fold of each other in Kd: 5.5 nM for the first, 6.36 nM for the second.

First: G58U A59G
Second: G58A
The Kd of the first is 1.8-fold lower: 5.09 nM for the first, 9.31 nM for the second. The first binds more tightly here.

First: G58C
Second: G58U
The Kd of the first is 6.7-fold higher: 65.3 nM for the first, 9.77 nM for the second. The second binds more tightly here.

First: G62A
Second: G62U
The Kd of the first is 2.3-fold higher: 16.9 nM for the first, 7.51 nM for the second. The second binds more tightly here.

Compared with G62C, G64A A67G is 10-fold lower in Kd: 48.2 nM for the first, 4.84 nM for the second.

Going from G64A A67U to A67C, the Kd falls from 35.5 nM to 4.99 nM (7.1-fold). The second binds more tightly here.

A67U and A67G are within 1.5-fold of each other in Kd: 6.41 nM for the first, 5.33 nM for the second.

G70A and G70U are within 1.5-fold of each other in Kd: 4.46 nM for the first, 5.07 nM for the second.

G70C and G65U C66G are within 1.5-fold of each other in Kd: 4.44 nM for the first, 4.98 nM for the second.

Going from U61A A67G to U61A A67U, the Kd rises from 27.4 nM to 49.7 nM (1.8-fold).

C68G and C68A are within 1.5-fold of each other in Kd: 4.57 nM for the first, 5.29 nM for the second.

C68U and G65A are within 1.5-fold of each other in Kd: 4.59 nM for the first, 4.39 nM for the second.

First: G65C
Second: G65U
The Kd of the first is 2.3-fold higher: 14 nM for the first, 6.03 nM for the second.

First: G56C
Second: G56U
The Kd of the first is 7.1-fold higher: 37.4 nM for the first, 5.3 nM for the second.

First: G56A
Second: G55U
The Kd of the first is 1.6-fold higher: 10.3 nM for the first, 6.36 nM for the second. The second binds more tightly here.

G55C and G55A are within 1.5-fold of each other in Kd: 7.14 nM for the first, 7.36 nM for the second.

Going from U61G G62U to U61C A67G, the Kd rises from 5.22 nM to 68.2 nM (13-fold).
